The nature of assay [1]: Cytotoxicity against human DU145 cells after 48 hrs by CCK8 assay. As to conditions: DU-145, 48 h. A general note: Tetrazolium dyes change colour on reduction, which living cells bring about.
A short description of assay [2]: Cytotoxicity against human HCT15 cells after 48 hrs by CCK8 assay. Format: functional, cell-based. As to conditions: HCT-15, 48 h. A digest of the protocol: (§1)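 IC50 values are reported in micromolar. Adriamycin, etoposide and camptothecin served as positive controls.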
Another assay deals with HeLa. The assay is described as follows: Cytotoxicity against human HeLa cells after 48 hrs by CCK8 assay. Type of assay: functional, cell-based. A digest of the protocol:
as §1

Counter-ions that a name gives are not always drawn.

From ChEMBL document CHEMBL3779827, “A new series of 2-phenol-4-aryl-6-chlorophenyl pyridine derivatives as dual topoisomerase I/II inhibitors: Synthesis, biological evaluation and 3D-QSAR study” (Eur J Med Chem, 2016) come the findings set out here.

As for `CC[C@@]1(O)C(=O)OCc2c1cc1n(c2=O)Cc2cc3ccccc3nc2-1` [CAMPTOTHECIN], the results for the IC50 (in assay [1]; in assay [2]; in the assay on HeLa) were 0.02 µM, 2.82 µM and 0.18 µM, respectively.
For the compound `COc1cc([C@@H]2c3cc4c(cc3[C@@H](O[C@@H]3O[C@@H]5CO[C@@H](C)O[C@H]5[C@H](O)[C@H]3O)[C@H]3COC(=O)[C@H]23)OCO4)cc(OC)c1O` [ETOPOSIDE], the IC50 (commonly the concentration that gives 50% inhibition) in assay [1] came out at 2.09 µM; in assay [2], 18.9 µM.
Turning to `COc1cccc2c1C(=O)c1c(O)c3c(c(O)c1C2=O)C[C@@](O)(C(=O)CO)C[C@@H]3O[C@H]1C[C@H](N)[C@H](O)[C@H](C)O1` [DOXORUBICIN HYDROCHLORIDE], in assay [2], the concentration for half-maximal inhibition (IC50) is 1.23 µM.
